{"source": "ChEMBL document CHEMBL1125495", "about": "“Inhibitors of human renin with C-termini derived from amides and esters of alpha-mercaptoalkanoic acids” (J Med Chem, 1992)", "key": {"Rhesus monkey [1]": {"test_system": "Rhesus monkey", "assay": "Half life of hypotensive effect in sodium deficient rhesus monkeys after iv administration (dose 0.99 mg/kg).", "format": "functional, organism-based", "set-up": "dose 0.99 mg/kg", "conditions": "Cercopithecidae", "procedure,_shortened": "(§1)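 Conscious male and female rhesus monkeys (N = 2) with chronic arterial access ports for direct MAP and heart-rate monitoring, and venous catheters for dosing. Animals were kept on a low-sodium diet, given furosemide the evening before, and fasted 18 h before and during the study. Compound was given iv in 0.05% acetic acid/5% dextrose/H2O, 20 min after a vehicle control dose. Peak changes were averaged, and the hypotensive half-life was read from time plots.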"}, "Renin (Homo sapiens) [2]": {"molecular_target": "T1, Renin (Homo sapiens) (UniProt P00797)", "T1 sequence (whole entry)": "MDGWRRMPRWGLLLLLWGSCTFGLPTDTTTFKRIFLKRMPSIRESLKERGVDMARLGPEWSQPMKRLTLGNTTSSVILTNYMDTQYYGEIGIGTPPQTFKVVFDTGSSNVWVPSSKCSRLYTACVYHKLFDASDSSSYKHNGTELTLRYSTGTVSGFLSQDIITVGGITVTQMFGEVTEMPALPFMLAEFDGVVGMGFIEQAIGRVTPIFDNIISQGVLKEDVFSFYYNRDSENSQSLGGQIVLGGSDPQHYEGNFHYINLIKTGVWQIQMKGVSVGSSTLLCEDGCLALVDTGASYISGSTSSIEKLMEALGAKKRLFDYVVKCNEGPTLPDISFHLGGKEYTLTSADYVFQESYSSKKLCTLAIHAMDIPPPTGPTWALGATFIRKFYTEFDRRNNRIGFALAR", "conditions": "Cercopithecidae; at 0.99 mg/kg"}, "Rhesus monkey [3]": {"test_system": "Rhesus monkey", "assay": "In vivo effect on heart rate(peak deltaHR) in sodium deficient rhesus monkeys after iv administration (dose 0.99 mg/kg).", "format": "functional, Cercopithecidae", "procedure,_shortened": "as §1"}, "Rhesus monkey [4]": {"test_system": "Rhesus monkey", "assay": "In vivo effect on mean arterial pressure(peak deltaMAP) in sodium deficient rhesus monkeys after iv administration (dose 0.99 mg/kg).", "format": "functional, Cercopithecidae, Artery", "procedure,_shortened": "as §1"}, "Renin": {"molecular_target": "T2, Renin (Homo sapiens, UniProt P00797)", "T2 sequence (P00797 whole entry)": "T1 sequence (whole entry)", "assay": "Inhibition of human plasma renin", "format": "cell-free"}, "Rhesus monkey [5]": {"test_system": "Rhesus monkey", "assay": "In vivo effect on heart rate(peak deltaHR) in sodium deficient rhesus monkeys after iv administration (dose 0.26 mg/kg).", "format": "functional, Cercopithecidae", "procedure,_shortened": "as §1"}, "Rhesus monkey [6]": {"test_system": "Rhesus monkey", "assay": "Half life of hypotensive effect in sodium deficient rhesus monkeys after iv administration (dose 0.26 mg/kg).", "format": "functional, organism-based", "set-up": "dose 0.26 mg/kg", "conditions": "Cercopithecidae", "procedure,_shortened": "as §1"}, "Rhesus monkey [7]": {"test_system": "Rhesus monkey", "assay": "In vivo on mean arterial pressure(peak deltaMAP) in sodium deficient rhesus monkeys after iv administration (dose 0.26 mg/kg).", "format": "functional, Cercopithecidae, Artery", "procedure,_shortened": "as §1"}, "Renin (Homo sapiens) [8]": {"molecular_target": "T1, Renin (Homo sapiens)", "assay": "In vivo inhibition of plasma renin activity in sodium deficient rhesus monkeys after iv administration (dose 0.26 mg/kg, determined at peak deltaMAP).", "format": "functional, organism-based", "set-up": "dose 0.26 mg/kg", "conditions": "Cercopithecidae, target entry is the homologue from another species, at 0.26 mg/kg", "procedure,_shortened": "(§2)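 Sodium-deficient rhesus monkeys (N = 2) were kept on a low-sodium diet, given furosemide the evening before, and fasted 18 h. Compound was given iv through a venous catheter in 0.05% acetic acid/5% dextrose/H2O, 20 min after vehicle. Blood was drawn periodically via an arterial access port for plasma renin activity. Percent inhibition was taken at peak ΔMAP.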"}, "Rhesus monkey [9]": {"test_system": "Rhesus monkey", "assay": "In vivo effect on heart rate(peak deltaHR) in sodium deficient rhesus monkeys after iv administration (dose 0.063 mg/kg).", "format": "functional, Cercopithecidae", "procedure,_shortened": "as §1"}, "Rhesus monkey [10]": {"test_system": "Rhesus monkey", "assay": "In vivo effect on mean arterial pressure(peak deltaMAP) in sodium deficient rhesus monkeys after iv administration (dose 0.063 mg/kg).", "format": "functional, Cercopithecidae, Artery", "procedure,_shortened": "as §1"}, "Rhesus monkey [11]": {"test_system": "Rhesus monkey", "assay": "Half life of hypotensive effect in sodium deficient rhesus monkeys after iv administration (dose 0.063 mg/kg).", "format": "functional, organism-based", "set-up": "dose 0.063 mg/kg", "conditions": "Cercopithecidae", "procedure,_shortened": "as §1"}, "Renin (Homo sapiens) [12]": {"molecular_target": "T1, Renin (Homo sapiens)", "assay": "In vivo inhibition of plasma renin activity in sodium deficient rhesus monkeys after iv administration (dose 0.063 mg/kg, determined at peak deltaMAP).", "format": "functional, organism-based", "set-up": "dose 0.063 mg/kg", "conditions": "Cercopithecidae, target entry is the homologue from another species, at 0.063 mg/kg", "procedure,_shortened": "as §2"}}, "data": [{"smiles": "CC(C)(C)OC(=O)N[C@@H](Cc1ccccc1)C(=O)N[C@@H](Cc1c[nH]cn1)C(=O)N[C@@H](CC1CCCCC1)[C@@H](O)CSCC(=O)NCc1ccncc1", "values": [{"measurement": "T1/2", "setting": "Rhesus monkey [1]", "value": "< 10", "unit": "min"}, {"measurement": "inhibition", "setting": "Renin (Homo sapiens) [2]", "value": 88, "unit": "%"}, {"measurement": "Peak deltaHR", "setting": "Rhesus monkey [3]", "value": -26, "unit": "beats min-1"}, {"measurement": "Peak deltaMAP", "setting": "Rhesus monkey [4]", "value": -16, "unit": "mmHg"}]}, {"smiles": "CC(C)CC(C(=O)NCCN1CCOCC1)S(=O)(=O)C[C@H](O)[C@H](CC1CCCCC1)NC(=O)[C@H](Cc1c[nH]cn1)NC(=O)[C@H](Cc1ccccc1)NC(=O)OC(C)(C)C", "note": "(stereo not given in full)", "values": [{"measurement": "IC50", "setting": "Renin", "value": 77, "unit": "nM"}]}, {"smiles": "CC(C)(C)OC(=O)N[C@@H](Cc1ccccc1)C(=O)N[C@@H](Cc1c[nH]cn1)C(=O)N[C@@H](CC1CCCCC1)[C@@H](O)CSCC(=O)NC1CN2CCC1CC2", "note": "(stereo not given in full)", "values": [{"measurement": "Peak deltaHR", "setting": "Rhesus monkey [5]", "value": -18, "unit": "beats min-1"}, {"measurement": "T1/2", "setting": "Rhesus monkey [6]", "value": "< 10", "unit": "min"}, {"measurement": "Peak deltaMAP", "setting": "Rhesus monkey [7]", "value": -20, "unit": "mmHg"}, {"measurement": "inhibition", "setting": "Renin (Homo sapiens) [8]", "value": 93, "unit": "%"}, {"measurement": "IC50", "setting": "Renin", "value": 29, "unit": "nM"}]}, {"smiles": "CC(C)CC(C(=O)NCCN1CCOCC1)[S+]([O-])C[C@H](O)[C@H](CC1CCCCC1)NC(=O)[C@H](Cc1cnc[nH]1)NC(=O)[C@H](Cc1ccccc1)NC(=O)OC(C)(C)C", "note": "(stereo not given in full)", "values": [{"measurement": "IC50", "setting": "Renin", "value": 88, "unit": "nM"}]}, {"smiles": "CC(C)CC(SC[C@H](O)[C@H](CC1CCCCC1)NC(=O)[C@H](Cc1cnc[nH]1)NC(=O)[C@H](Cc1ccccc1)NC(=O)OC(C)(C)C)C(=O)NCCN1CCOCC1", "note": "(stereo not given in full)", "values": [{"measurement": "IC50", "setting": "Renin", "value": 73, "unit": "nM"}]}, {"smiles": "CC(C)(C)OC(=O)N[C@@H](Cc1ccccc1)C(=O)N[C@@H](Cc1cnc[nH]1)C(=O)N[C@@H](CC1CCCCC1)[C@@H](O)CSCC(=O)NCc1ccncc1", "values": [{"measurement": "IC50", "setting": "Renin", "value": 92, "unit": "nM"}]}, {"smiles": "CC(C)(C)OC(=O)N[C@@H](Cc1ccccc1)C(=O)N[C@@H](Cc1c[nH]cn1)C(=O)N[C@@H](CC1CCCCC1)[C@@H](O)CS(=O)(=O)CC(=O)NC1C[N+]2([O-])CCC1CC2", "note": "(stereo not given in full)", "values": [{"measurement": "IC50", "setting": "Renin", "value": 4.2, "unit": "nM"}]}, {"smiles": "CN1CCN(C(=O)CS(=O)(=O)C[C@H](O)[C@H](CC2CCCCC2)NC(=O)[C@H](Cc2c[nH]cn2)NC(=O)[C@H](Cc2ccccc2)NC(=O)OC(C)(C)C)CC1", "values": [{"measurement": "IC50", "setting": "Renin", "value": 20, "unit": "nM"}]}, {"smiles": "CC(C)(C)S(=O)(=O)[C@@H](Cc1ccccc1)C(=O)N[C@@H](Cc1c[nH]cn1)C(=O)N[C@@H](CC1CCCCC1)[C@@H](O)CS(=O)(=O)CC(=O)NCCN1CCOCC1", "values": [{"measurement": "Peak deltaHR", "setting": "Rhesus monkey [9]", "value": -13, "unit": "beats min-1"}, {"measurement": "Peak deltaMAP", "setting": "Rhesus monkey [10]", "value": -20.5, "unit": "mmHg"}, {"measurement": "T1/2", "setting": "Rhesus monkey [11]", "value": "< 10", "unit": "min"}, {"measurement": "IC50", "setting": "Renin", "value": 7.2, "unit": "nM"}, {"measurement": "inhibition", "setting": "Renin (Homo sapiens) [12]", "value": 94, "unit": "%"}]}]}
